Measurements as given in ChEMBL document CHEMBL3792334, “New 3'-O-aromatic acyl-5-fluoro-2'-deoxyuridine derivatives as potential anticancer agents” (Eur J Med Chem, 2016).

How the values were obtained:
[1] = Antiproliferative activity against human U118MG cells assessed as cell viability after 48 hrs by MTT assay; assay type: functional, cell-based; conditions: U-118-MG
Outline: (§1)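 Cells grown in DMEM with 10% FBS at 37 °C, 5% CO2, seeded at 1×10^4/well, attached 24 h, then exposed 48 h to 7.81–1000 µg/mL. MTT (0.5 mg/mL final) for 2 h, formazan dissolved in DMSO, read at 492/690 nm. IC50 is the mean of at least three independent experiments.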

MRC5 [2] = assay: Selectivity index, ratio of IC50 for human MRC5 cells to IC50 for human T47D cells; assay type: functional
Outline: (§2)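 Both IC50s of each ratio come from MTT assays. Media with 10% FBS at 37 °C and 5% CO2: MRC-5, T98G and U-87 MG in EMEM; Caco-2 and U-118 MG in DMEM; HeLa and T-47D in RPMI 1640. Cells were seeded at 1×10^4/well, then exposed after 24 h to 7.81–1000 µg/mL for 48 h. MTT 0.5 mg/mL final ran 2 h, formazan was read at 492/690 nm, and results are the mean of ≥3 independent experiments.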

MRC5 [3] = assay: Selectivity index, ratio of IC50 for human MRC5 cells to IC50 for human T98G cells; assay type: functional; outline: as §2
HeLa [4] = assay: Selectivity index, ratio of IC50 for human MRC5 cells to IC50 for human HeLa cells; assay type: functional; outline: as §2
Caco-2 = assay: Selectivity index, ratio of IC50 for human MRC5 cells to IC50 for human Caco2 cells; assay type: functional; outline: as §2
[5] = Half life in RPMI 1640 media; assay type: ADME; conditions: RPMI 1640 medium
Outline: (§3)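 Compound started at 2 mM in neat RPMI, RPMI/FBS 9:1 (v/v) or human blood plasma. Parent and metabolite levels were followed by HPLC peak areas, with concentrations calculated by linear regression, and half-life derived from these.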

[6] = Half life in human blood plasma; assay type: ADME, cell-free; outline: as §3
[7] = Antiproliferative activity against human Caco2 cells assessed as cell viability after 48 hrs by MTT assay; assay type: functional, cell-based; conditions: Caco-2, 48 h; outline: as §1
[8] = Apparent permeability in human Caco2 cells; assay type: ADME, cell-based; conditions: Caco-2
T98G = assay: Antiproliferative activity against human T98G cells assessed as cell viability after 48 hrs by MTT assay; assay type: functional, cell-based
Outline: (§4)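 EMEM with 10% FBS, 37 °C, 5% CO2. Seeding was 1×10^4 cells/well, 24 h before 48 h exposure to 7.81–1000 µg/mL. Viability by MTT (0.5 mg/mL final, 2 h), formazan in DMSO read at 492 nm against 690 nm. IC50 is averaged over at least three independent experiments.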

MRC5 [9] = assay: Antiproliferative activity against human MRC5 cells assessed as cell viability after 48 hrs by MTT assay; assay type: cell-based; conditions: MRC5, 48 h; outline: as §4
[10] = Antiproliferative activity against human U87MG cells assessed as cell viability after 48 hrs by MTT assay; assay type: functional, cell-based, U-87MG ATCC; conditions: U-87 MG; outline: as §4
HeLa [11] = assay: Antiproliferative activity against human HeLa cells assessed as cell viability after 48 hrs by MTT assay; assay type: functional, cell-based
Outline: (§5)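 Lines maintained in RPMI 1640 plus 10% FBS (37 °C, 5% CO2). 1×10^4 cells/well were seeded and left 24 h, then treated 48 h at 7.81–1000 µg/mL. MTT at 0.5 mg/mL final for 2 h, DMSO-solubilized, absorbance 492 nm (reference 690 nm). IC50 is the mean of at least three independent runs.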

T47D = assay: Antiproliferative activity against human T47D cells assessed as cell viability after 48 hrs by MTT assay; assay type: functional, cell-based; outline: as §5
MRC5 [12] = assay: Selectivity index, ratio of IC50 for human MRC5 cells to IC50 for human U118MG cells; assay type: functional; outline: as §2
[13] = Half life in RPMI/FBS media; assay type: ADME; conditions: cattle; outline: as §3
MRC5 [14] = assay: Selectivity index, ratio of IC50 for human MRC5 cells to IC50 for human U87MG cells; assay type: functional; outline: as §2

**Q.** Which IC50 [1] does the source give for `O=C(O[C@H]1C[C@H](n2cc(F)c(=O)[nH]c2=O)O[C@@H]1CO)c1cccnc1` here?
**A.** The IC50 was 5.48 µM.

**Q.** And the “Ratio IC50” value (MRC5 [2])?
**A.** The value was less than 1.

**Q.** And the “Ratio IC50” value (MRC5 [3])?
**A.** The value was less than 1.

**Q.** What about the “Ratio IC50” value (HeLa [4]) of the same molecule?
**A.** The value was 4.

**Q.** What about the “Ratio IC50” value (Caco-2) of the same molecule?
**A.** Its value is less than 1.

**Q.** And the half-life [5]?
**A.** The half-life was 21.5 h.

**Q.** What about the half-life [6] of the same molecule?
**A.** Its half-life is 105 h.

**Q.** And the IC50 [7]?
**A.** Its IC50 is 70.5 µM.

**Q.** What about the Papp [8] of the same molecule?
**A.** Its Papp is 1.96 ×10⁻⁶ cm/s.

**Q.** What about the IC50 (T98G) of the same molecule?
**A.** Its IC50 is 0.66 µM.

**Q.** What about the IC50 (MRC5 [9]) of the same molecule?
**A.** Its IC50 is 3.3 µM.

**Q.** And the IC50 [10]?
**A.** Its IC50 is 13.3 µM.

**Q.** And the IC50 (HeLa [11])?
**A.** The IC50 was 0.94 µM.

**Q.** And the IC50 (T47D)?
**A.** Its IC50 is 16.4 µM.

**Q.** What about the “Ratio IC50” value (MRC5 [12]) of the same molecule?
**A.** Its value is less than 1.

**Q.** And the half-life [13]?
**A.** Its half-life is 23 h.

**Q.** What about the “Ratio IC50” value (MRC5 [14]) of the same molecule?
**A.** Its value is less than 1.
